Laboratory results taken from ChEMBL document CHEMBL4715714, “Design, synthesis and biological evaluation of thiosemicarbazones, hydrazinobenzothiazoles and arylhydrazones as anticancer agents with a potential to overcome multidrug resistance” (Eur J Med Chem, 2016).
Active and inactive are the calls of the source. The rule behind the calls is not given here.

test system: A2780; test: Cytotoxicity against human A2780 cells assessed as inhibition of cell proliferation incubated for 72 hrs by MTT assay; type: functional, cell-based; details: A2780, 72 h, read-out: IC50
Summary of the method: (§1)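 Cells were seeded (10000/well for A2780, 5000/well for MES-SA/Dx5 and KB-3-1/V1) and left to attach 12 h, then exposed to compound for 72 h. Medium was removed, and MTT (0.83 mg/mL) was added for 1 h at 37 °C. Cells were lysed in DMSO and absorbance read at 540 nm. Signal was corrected for unstained lysate background, normalized to untreated cells, and IC50 taken from a sigmoidal dose-response fit.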

Row | SMILES | IC50
1 | COc1ccc(NC(=S)N/N=C(\C)c2ccccc2N)cc1 | 4.35 µM
2 | COc1cc(N/N=C/c2ccccn2)ncn1 | 1.73 µM
3 | CCc1ccc(/C=N/Nc2nc3ccccc3s2)nc1 | 0.81 µM
4 | O=[N+]([O-])c1ccc(NC(=S)N/N=C/c2ccccn2)cc1 | 0.67 µM
5 | C(=N\Nc1nc2ccccc2s1)/c1ccccn1 | 0.59 µM
6 | COc1ccc(NC(=S)N/N=C/c2ccccc2O)cc1 | 5.47 µM

same assay, conditions: A2780, 72 h, read-out: pIC50 (converted)

Row | SMILES | IC50
7 | COc1ccc(NC(=S)N/N=C(\C)c2ccccc2N)cc1 | 4.27 µM
8 | COc1cc(N/N=C/c2ccccn2)ncn1 | 1.74 µM
9 | CCc1ccc(/C=N/Nc2nc3ccccc3s2)nc1 | 0.813 µM
10 | O=[N+]([O-])c1ccc(NC(=S)N/N=C/c2ccccn2)cc1 | 0.617 µM
11 | C(=N\Nc1nc2ccccc2s1)/c1ccccn1 | 0.575 µM
12 | COc1ccc(NC(=S)N/N=C/c2ccccc2O)cc1 | 5.37 µM

test system: KB 3-1; test: Cytotoxicity against human KB-3-1 cells assessed as inhibition of cell proliferation incubated for 72 hrs by MTT assay; type: functional, cell-based; details: KB 3-1, 72 h, read-out: IC50; summary of the method: as §1

Row | SMILES | IC50
13 | COc1ccc(NC(=S)N/N=C(\C)c2ccccc2N)cc1 | 20.6 µM
14 | COc1cc(N/N=C/c2ccccn2)ncn1 | 1.95 µM
15 | CCc1ccc(/C=N/NC(=S)Nc2ccc([N+](=O)[O-])cc2)nc1 | 8.03 µM
16 | CCc1ccc(/C=N/Nc2nc3ccccc3s2)nc1 | 0.61 µM
17 | O=[N+]([O-])c1ccc(NC(=S)N/N=C/c2ccccn2)cc1 | 1.05 µM
18 | C(=N\Nc1nc2ccccc2s1)/c1ccccn1 | 0.65 µM
19 | COc1ccc(NC(=S)N/N=C/c2ccccc2O)cc1 | 5.02 µM

same assay, conditions: KB 3-1, 72 h, read-out: pIC50 (converted)

Row | SMILES | IC50
20 | COc1ccc(NC(=S)N/N=C(\C)c2ccccc2N)cc1 | 20.4 µM
21 | COc1cc(N/N=C/c2ccccn2)ncn1 | 1.91 µM
22 | CCc1ccc(/C=N/NC(=S)Nc2ccc([N+](=O)[O-])cc2)nc1 | 7.94 µM
23 | CCc1ccc(/C=N/Nc2nc3ccccc3s2)nc1 | 0.933 µM
24 | O=[N+]([O-])c1ccc(NC(=S)N/N=C/c2ccccn2)cc1 | 1.02 µM
25 | C(=N\Nc1nc2ccccc2s1)/c1ccccn1 | 0.646 µM
26 | COc1ccc(NC(=S)N/N=C/c2ccccc2O)cc1 | 5.01 µM

test system: MES-SA; test: Cytotoxicity against human MES-SA cells transfected with mCherry fluorescent protein assessed as inhibition of cell proliferation incubated for 72 hrs by fluorescent assay; type: functional, cell-based; details: not given
Summary of the method: (§2)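 MES-SA and MES-SA/Dx5 cells were made to stably express mCherry by lentiviral transduction. Cells were seeded at 5000 (96-well) or 2500 (384-well) per well, allowed to attach 24 h, then treated with compound dilutions for 72 h. Viability was read as fluorescence, excitation 585 nm, emission 610 nm.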

Row | SMILES | pIC50
27 | C/C(=N\NC(=S)Nc1ccccc1)c1ccccn1 | inactive
28 | COc1ccccc1/C=N/Nc1nc2ccccc2s1 | inactive

same assay, conditions: Homo sapiens, MES-SA, 72 h; read-out: IC50

Row | SMILES | IC50
29 | COc1ccc(NC(=S)N/N=C(\C)c2ccccc2N)cc1 | 18.5 µM
30 | COc1cc(N/N=C/c2ccccn2)ncn1 | 2.45 µM
31 | CCc1ccc(/C=N/NC(=S)Nc2ccc([N+](=O)[O-])cc2)nc1 | 10.5 µM
32 | CCc1ccc(/C=N/Nc2nc3ccccc3s2)nc1 | 4.26 µM
33 | O=[N+]([O-])c1ccc(NC(=S)N/N=C/c2ccccn2)cc1 | 2.74 µM
34 | C(=N\Nc1nc2ccccc2s1)/c1ccccn1 | 2.7 µM
35 | COc1ccc(NC(=S)N/N=C/c2ccccc2O)cc1 | 2.67 µM

same assay, conditions: Homo sapiens, MES-SA, 72 h; read-out: pIC50 (converted)

Row | SMILES | IC50
36 | COc1cc(N/N=C/c2ccccn2)ncn1 | 2.34 µM
37 | CCc1ccc(/C=N/Nc2nc3ccccc3s2)nc1 | 4.27 µM
38 | O=[N+]([O-])c1ccc(NC(=S)N/N=C/c2ccccn2)cc1 | 2.69 µM
39 | C(=N\Nc1nc2ccccc2s1)/c1ccccn1 | 2.69 µM

same assay, conditions: mes-sa

Row | SMILES | IC50
40 | COc1ccccc1/C=N/Nc1nc2ccccc2s1 | Not Active

test system: KB-V1; test: Cytotoxicity against human KB-V1 cells assessed as inhibition of cell proliferation incubated for 72 hrs by MTT assay; type: functional, cell-based; details: KB-V1, 72 h, read-out: IC50; summary of the method: as §1

Row | SMILES | IC50
41 | COc1ccc(NC(=S)N/N=C(\C)c2ccccc2N)cc1 | 22.3 µM
42 | COc1cc(N/N=C/c2ccccn2)ncn1 | 2.83 µM
43 | CCc1ccc(/C=N/NC(=S)Nc2ccc([N+](=O)[O-])cc2)nc1 | 8.93 µM
44 | CCc1ccc(/C=N/Nc2nc3ccccc3s2)nc1 | 1.14 µM
45 | O=[N+]([O-])c1ccc(NC(=S)N/N=C/c2ccccn2)cc1 | 1.99 µM
46 | C(=N\Nc1nc2ccccc2s1)/c1ccccn1 | 0.84 µM
47 | COc1ccc(NC(=S)N/N=C/c2ccccc2O)cc1 | 4.87 µM

same assay, conditions: KB-V1, 72 h, read-out: pIC50 (converted)

Row | SMILES | IC50
48 | COc1ccc(NC(=S)N/N=C(\C)c2ccccc2N)cc1 | 22.4 µM
49 | COc1cc(N/N=C/c2ccccn2)ncn1 | 2.82 µM
50 | CCc1ccc(/C=N/NC(=S)Nc2ccc([N+](=O)[O-])cc2)nc1 | 8.91 µM
51 | CCc1ccc(/C=N/Nc2nc3ccccc3s2)nc1 | 1.15 µM
52 | O=[N+]([O-])c1ccc(NC(=S)N/N=C/c2ccccn2)cc1 | 1.78 µM
53 | C(=N\Nc1nc2ccccc2s1)/c1ccccn1 | 0.813 µM
54 | COc1ccc(NC(=S)N/N=C/c2ccccc2O)cc1 | 5.01 µM

test system: not listed separately; test: Cytotoxicity against human A2780adr cells assessed as inhibition of cell proliferation incubated for 72 hrs by MTT assay; type: functional, cell-based; details: A2780 ADR, read-out: IC50; summary of the method: as §1

Row | SMILES | IC50
55 | COc1ccc(NC(=S)N/N=C(\C)c2ccccc2N)cc1 | 4.87 µM
56 | COc1cc(N/N=C/c2ccccn2)ncn1 | 1.95 µM
57 | CCc1ccc(/C=N/Nc2nc3ccccc3s2)nc1 | 0.62 µM
58 | O=[N+]([O-])c1ccc(NC(=S)N/N=C/c2ccccn2)cc1 | 1.37 µM
59 | C(=N\Nc1nc2ccccc2s1)/c1ccccn1 | 0.45 µM
60 | COc1ccc(NC(=S)N/N=C/c2ccccc2O)cc1 | 6.95 µM

same assay, conditions: A2780 ADR, read-out: pIC50 (converted)

Row | SMILES | IC50
61 | COc1ccc(NC(=S)N/N=C(\C)c2ccccc2N)cc1 | 4.9 µM
62 | COc1cc(N/N=C/c2ccccn2)ncn1 | 1.95 µM
63 | CCc1ccc(/C=N/Nc2nc3ccccc3s2)nc1 | 0.589 µM
64 | O=[N+]([O-])c1ccc(NC(=S)N/N=C/c2ccccn2)cc1 | 1.35 µM
65 | C(=N\Nc1nc2ccccc2s1)/c1ccccn1 | 0.447 µM
66 | COc1ccc(NC(=S)N/N=C/c2ccccc2O)cc1 | 6.92 µM

test system: MES-SA; test: Cytotoxicity against human MES-SA cells assessed as inhibition of cell proliferation incubated for 72 hrs by MTT assay; type: functional, cell-based; details: read-out: IC50; summary of the method: as §1

Row | SMILES | IC50
67 | COc1ccc(NC(=S)N/N=C(\C)c2ccccc2N)cc1 | 10.7 µM
68 | COc1cc(N/N=C/c2ccccn2)ncn1 | 2.82 µM
69 | CCc1ccc(/C=N/NC(=S)Nc2ccc([N+](=O)[O-])cc2)nc1 | 10.9 µM
70 | CCc1ccc(/C=N/Nc2nc3ccccc3s2)nc1 | 3.24 µM
71 | O=[N+]([O-])c1ccc(NC(=S)N/N=C/c2ccccn2)cc1 | 2.7 µM
72 | C(=N\Nc1nc2ccccc2s1)/c1ccccn1 | 1.42 µM
73 | COc1ccc(NC(=S)N/N=C/c2ccccc2O)cc1 | 3.91 µM

same assay, conditions: read-out: pIC50 (converted)

Row | SMILES | IC50
74 | COc1ccc(NC(=S)N/N=C(\C)c2ccccc2N)cc1 | 10.5 µM
75 | CCc1ccc(/C=N/NC(=S)Nc2ccc([N+](=O)[O-])cc2)nc1 | 10.7 µM
76 | CCc1ccc(/C=N/Nc2nc3ccccc3s2)nc1 | 3.16 µM
77 | O=[N+]([O-])c1ccc(NC(=S)N/N=C/c2ccccn2)cc1 | 2.57 µM
78 | C(=N\Nc1nc2ccccc2s1)/c1ccccn1 | 1.41 µM
79 | COc1ccc(NC(=S)N/N=C/c2ccccc2O)cc1 | 3.8 µM

test system: not listed separately; test: Selectivity ratio of IC50 for human MES-SA cells to IC50 for human MES-SA/DX5 cells incubated for 72 hrs by MTT assay; type: functional; details: not given
Summary of the method: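 The selectivity ratio is the IC50 in P-gp-negative parental cells divided by the IC50 in the P-gp-positive resistant partner.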

Row | SMILES | Ratio IC50
80 | CCc1ccc(/C=N/Nc2nc3ccccc3s2)nc1 | 1.68
81 | C(=N\Nc1nc2ccccc2s1)/c1ccccn1 | 1.41

test system: MES-SA/Dx5; test: Cytotoxicity against human MES-SA/DX5 cells assessed as inhibition of cell proliferation incubated for 72 hrs by MTT assay; type: functional, cell-based; details: MES-SA/Dx5, 72 h, read-out: IC50; summary of the method: as §1

Row | SMILES | IC50
82 | COc1ccc(NC(=S)N/N=C(\C)c2ccccc2N)cc1 | 8.02 µM
83 | COc1cc(N/N=C/c2ccccn2)ncn1 | 2.49 µM
84 | CCc1ccc(/C=N/NC(=S)Nc2ccc([N+](=O)[O-])cc2)nc1 | 8.02 µM
85 | CCc1ccc(/C=N/Nc2nc3ccccc3s2)nc1 | 1.85 µM
86 | O=[N+]([O-])c1ccc(NC(=S)N/N=C/c2ccccn2)cc1 | 1.83 µM
87 | C(=N\Nc1nc2ccccc2s1)/c1ccccn1 | 1.02 µM
88 | COc1ccc(NC(=S)N/N=C/c2ccccc2O)cc1 | 3.5 µM

same assay, conditions: MES-SA/Dx5, 72 h, read-out: pIC50 (converted)

Row | SMILES | IC50
89 | COc1ccc(NC(=S)N/N=C(\C)c2ccccc2N)cc1 | 7.94 µM
90 | CCc1ccc(/C=N/NC(=S)Nc2ccc([N+](=O)[O-])cc2)nc1 | 8.13 µM
91 | CCc1ccc(/C=N/Nc2nc3ccccc3s2)nc1 | 1.86 µM
92 | O=[N+]([O-])c1ccc(NC(=S)N/N=C/c2ccccn2)cc1 | 1.78 µM
93 | C(=N\Nc1nc2ccccc2s1)/c1ccccn1 | 1 µM
94 | COc1ccc(NC(=S)N/N=C/c2ccccc2O)cc1 | 3.47 µM

test system: MES-SA/Dx5; test: Cytotoxicity against human MES-SA/DX5 cells transfected with mCherry fluorescent protein assessed as inhibition of cell proliferation incubated for 72 hrs by fluorescent assay; type: functional, cell-based; details: not given; summary of the method: as §2

Row | SMILES | pIC50
95 | C/C(=N\NC(=S)Nc1ccccc1)c1ccccn1 | inactive
96 | COc1ccccc1/C=N/Nc1nc2ccccc2s1 | inactive

same assay, conditions: Homo sapiens, MES-SA/Dx5, 72 h; read-out: IC50

Row | SMILES | IC50
97 | COc1ccc(NC(=S)N/N=C(\C)c2ccccc2N)cc1 | 17.7 µM
98 | COc1cc(N/N=C/c2ccccn2)ncn1 | 2.71 µM
99 | CCc1ccc(/C=N/NC(=S)Nc2ccc([N+](=O)[O-])cc2)nc1 | 11.1 µM
100 | CCc1ccc(/C=N/Nc2nc3ccccc3s2)nc1 | 3.83 µM
101 | O=[N+]([O-])c1ccc(NC(=S)N/N=C/c2ccccn2)cc1 | 2.74 µM
102 | C(=N\Nc1nc2ccccc2s1)/c1ccccn1 | 3.36 µM
103 | COc1ccc(NC(=S)N/N=C/c2ccccc2O)cc1 | 1.85 µM

same assay, conditions: Homo sapiens, MES-SA/Dx5, 72 h; read-out: pIC50 (converted)

Row | SMILES | IC50
104 | COc1cc(N/N=C/c2ccccn2)ncn1 | 2.57 µM
105 | CCc1ccc(/C=N/Nc2nc3ccccc3s2)nc1 | 3.55 µM
106 | O=[N+]([O-])c1ccc(NC(=S)N/N=C/c2ccccn2)cc1 | 2.75 µM
107 | C(=N\Nc1nc2ccccc2s1)/c1ccccn1 | 3.09 µM

same assay, conditions: mes-sa/dx5

Row | SMILES | IC50
108 | COc1ccccc1/C=N/Nc1nc2ccccc2s1 | Not Active
